From ChEMBL document CHEMBL1926657, “Novel bioactive metabolites of dipyrone (metamizol)” (Bioorg Med Chem, 2012)
Each block holds one compound with its values, some of them ahead of it. Active and inactive are the calls of the source. The rule behind the calls is not given here.

Key:
[1] = (§1) Inhibition of COX-mediated PGE2 production in C57BL/6 mouse brain homogenate; format: tissue-based
In short: (§2)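 Mouse brain homogenate (20 µg) made on ice in 50 mM Tris pH 7.4 with 1 mM phenol and protease inhibitors, then incubated with inhibitor or vehicle. Reaction started with 150 µM arachidonic acid at 37°C, stopped after 5 min by acidifying to pH 2.5 with 1% formic acid. Prostanoids extracted in ethyl acetate/hexane (7:1), and PGE2 or 6-keto-PGF1α quantified by GC-MS/MS.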

Mus musculus [2] = species on record: Mus musculus; experiment: as §1; format: tissue-based; in short: as §2
[3] = (§3) Inhibition of COX-mediated 6-keto-PGF1alpha production in C57BL/6 mouse brain homogenate; format: tissue-based; in short: as §2
Mus musculus [4] = species on record: Mus musculus; experiment: as §3; format: tissue-based; in short: as §2
Mus musculus [5] = species on record: Mus musculus; experiment: Inhibition of PGE2 production in LPS-stimulated COX-1 knockout C57BL/6 mouse brain homogenate at 0.8 uM measured after 6 hrs; format: functional
In short: (§4)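 COX-1−/− or COX-2−/− mice injected i.p. with LPS 50 µg kg−1; brains taken 6 h later and homogenised in Tris pH 7.4/phenol/protease-inhibitor buffer. COX activity measured with inhibitor or vehicle: 150 µM arachidonic acid, 37°C, 5 min, formic acid stop to pH 2.5. PGE2 extracted in ethyl acetate/hexane and measured by GC-MS/MS.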

Mus musculus [6] = species on record: Mus musculus; experiment: Inhibition of PGE2 production in LPS-stimulated COX-2 knockout C57BL/6 mouse brain homogenate at 0.4 uM measured after 6 hrs; format: functional; in short: as §4
Mus musculus [7] = species on record: Mus musculus; experiment: Inhibition of PGE2 production in LPS-stimulated COX-1 knockout C57BL/6 mouse brain homogenate measured after 6 hrs; format: functional; conditions: C57BL/6, Brain; in short: as §4
Mus musculus [8] = species on record: Mus musculus; experiment: Inhibition of PGE2 production in LPS-stimulated COX-2 knockout C57BL/6 mouse brain homogenate measured after 6 hrs; format: functional; conditions: C57BL/6, Brain; in short: as §4
Cannabinoid receptor 1 = Cannabinoid receptor 1 (Homo sapiens, UniProt P21554); experiment: Displacement of [3H]CP-55940 from human recombinant CB1 receptor expressed in HEK cells; format: cell-based, HEK293
Sequence of Cannabinoid receptor 1 (P21554 whole entry): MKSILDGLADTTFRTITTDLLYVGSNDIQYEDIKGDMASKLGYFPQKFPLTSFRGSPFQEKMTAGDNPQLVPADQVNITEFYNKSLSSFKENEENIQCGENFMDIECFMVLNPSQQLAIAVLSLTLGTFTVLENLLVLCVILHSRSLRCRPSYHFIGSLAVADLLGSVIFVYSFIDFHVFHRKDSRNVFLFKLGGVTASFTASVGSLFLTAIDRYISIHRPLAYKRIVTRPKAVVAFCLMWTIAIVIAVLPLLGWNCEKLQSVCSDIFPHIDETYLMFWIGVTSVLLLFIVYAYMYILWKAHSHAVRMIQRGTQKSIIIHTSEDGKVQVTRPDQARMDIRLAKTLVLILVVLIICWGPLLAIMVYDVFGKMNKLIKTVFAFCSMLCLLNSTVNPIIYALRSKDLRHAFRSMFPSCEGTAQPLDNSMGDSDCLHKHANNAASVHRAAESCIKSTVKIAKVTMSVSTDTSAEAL

Cannabinoid receptor 2 = Cannabinoid receptor 2 (Homo sapiens, UniProt P34972); experiment: Displacement of [3H]CP-55940 from human recombinant CB2 receptor expressed in HEK cells; format: cell-based, HEK293
Sequence of Cannabinoid receptor 2 (P34972 whole entry): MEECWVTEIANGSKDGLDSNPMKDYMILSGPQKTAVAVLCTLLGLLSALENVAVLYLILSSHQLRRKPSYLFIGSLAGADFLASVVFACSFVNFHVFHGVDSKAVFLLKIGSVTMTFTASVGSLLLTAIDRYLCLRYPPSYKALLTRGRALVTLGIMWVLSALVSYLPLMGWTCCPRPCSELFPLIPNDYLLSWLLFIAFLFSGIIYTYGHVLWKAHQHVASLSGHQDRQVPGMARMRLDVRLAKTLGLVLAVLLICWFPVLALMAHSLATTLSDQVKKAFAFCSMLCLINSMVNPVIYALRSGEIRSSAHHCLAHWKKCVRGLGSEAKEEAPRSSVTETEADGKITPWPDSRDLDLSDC

Mus musculus [9] = species on record: Mus musculus; experiment: Ratio of IC50 for COX-mediated PGE2 production in C57BL/6 mouse brain homogenate measured after 6 hrs in absence of FAAH inhibitor URB532 to IC50 for COX-mediated PGE2 production in C57BL/6 mouse brain homogenate measured after 6 hrs in presence of FAAH inhibitor URB532; format: tissue-based
[10] = Inhibition of COX-mediated PGE2 production in C57BL/6 mouse brain homogenate measured after 6 hrs in presence of FAAH inhibitor URB532; format: tissue-based
Mus musculus [11] = species on record: Mus musculus; experiment: Inhibition of COX-mediated PGE2 production in C57BL/6 mouse brain homogenate at 100 nM to 100 uM; format: tissue-based; in short: as §2
[12] = molecular target: T1, Transient receptor potential cation channel subfamily V member 1 (Homo sapiens, UniProt Q8NER1); experiment: Inhibition of TRPV1
T1 sequence (Q8NER1 whole entry): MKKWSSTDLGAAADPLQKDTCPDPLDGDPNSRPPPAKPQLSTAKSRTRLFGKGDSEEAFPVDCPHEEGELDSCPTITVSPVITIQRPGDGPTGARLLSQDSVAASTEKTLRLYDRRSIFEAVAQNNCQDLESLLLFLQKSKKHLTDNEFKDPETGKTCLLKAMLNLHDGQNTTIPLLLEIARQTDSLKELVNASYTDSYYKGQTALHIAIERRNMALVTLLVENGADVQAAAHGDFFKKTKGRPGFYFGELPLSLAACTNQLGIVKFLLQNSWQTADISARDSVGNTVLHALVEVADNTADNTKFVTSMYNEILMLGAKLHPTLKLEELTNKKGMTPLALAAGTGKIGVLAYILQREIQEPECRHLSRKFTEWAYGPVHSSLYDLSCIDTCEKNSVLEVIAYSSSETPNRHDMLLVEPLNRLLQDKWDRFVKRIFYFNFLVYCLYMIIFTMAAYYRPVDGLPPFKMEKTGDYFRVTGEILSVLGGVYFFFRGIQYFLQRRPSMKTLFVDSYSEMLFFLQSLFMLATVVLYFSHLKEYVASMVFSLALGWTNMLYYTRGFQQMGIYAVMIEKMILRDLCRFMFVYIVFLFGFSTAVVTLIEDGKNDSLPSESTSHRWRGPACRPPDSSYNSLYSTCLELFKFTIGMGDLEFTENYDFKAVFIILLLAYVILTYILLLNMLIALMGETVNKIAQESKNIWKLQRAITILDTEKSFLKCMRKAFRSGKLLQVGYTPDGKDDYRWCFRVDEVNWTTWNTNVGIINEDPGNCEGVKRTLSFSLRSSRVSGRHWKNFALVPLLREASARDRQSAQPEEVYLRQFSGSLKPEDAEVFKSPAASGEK

[13] = molecular target: T1, Transient receptor potential cation channel subfamily V member 1; experiment: Agonist activity at TRPV1; format: functional
[14] = Prodrug activation in C57BL/6 mouse CSF assessed as formation of arachidonoyl-4-methylaminoantipyrin at 600 mg/kg, po administered daily measured after 48 hrs; format: organism-based, Cerebrospinal fluid; parameters: dose 600 mg/kg, route oral; conditions: in vivo
In short: (§5)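 Dipyrone was given in the drinking water, and mice were killed on day 2 (48 h) or day 5 (120 h) under isoflurane. Tissue was extracted with diisopropyl ether/ethyl acetate 1:3, dried and taken up in acetonitrile/water 9:1. The amides were measured by LC-MS/MS on a C18 column. Semi-quantification used external calibration with 10, 100 and 1000 pg standards.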

[15] = Prodrug activation in C57BL/6 mouse CSF assessed as formation of arachidonoyl-4-methylaminoantipyrin at 600 mg/kg, po administered daily measured after 120 hrs; format: organism-based, Cerebrospinal fluid; parameters: dose 600 mg/kg, route oral; conditions: in vivo; in short: as §5
Spleen [16] = experiment: Prodrug activation in C57BL/6 mouse spleen assessed as formation of arachidonoyl-4-methylaminoantipyrin at 600 mg/kg, po administered daily measured after 48 hrs; format: organism-based; parameters: dose 600 mg/kg, route oral; conditions: in vivo; in short: as §5
Spleen [17] = experiment: Prodrug activation in C57BL/6 mouse spleen assessed as formation of arachidonoyl-4-methylaminoantipyrin at 600 mg/kg, po administered daily measured after 120 hrs; format: organism-based; parameters: dose 600 mg/kg, route oral; conditions: in vivo; in short: as §5
[18] = Prodrug activation in C57BL/6 mouse CSF assessed as formation of arachidonoyl-4-aminoantipyrin at 600 mg/kg, po administered daily measured after 48 hrs; format: organism-based, Cerebrospinal fluid; parameters: dose 600 mg/kg, route oral; conditions: in vivo; in short: as §5
[19] = Prodrug activation in C57BL/6 mouse CSF assessed as formation of arachidonoyl-4-aminoantipyrin at 600 mg/kg, po administered daily measured after 120 hrs; format: organism-based, Cerebrospinal fluid; parameters: dose 600 mg/kg, route oral; conditions: in vivo; in short: as §5
Spleen [20] = experiment: Prodrug activation in C57BL/6 mouse spleen assessed as formation of arachidonoyl-4-aminoantipyrin at 600 mg/kg, po administered daily measured after 48 hrs; format: organism-based; parameters: dose 600 mg/kg, route oral; conditions: in vivo; in short: as §5
Spleen [21] = experiment: Prodrug activation in C57BL/6 mouse spleen assessed as formation of arachidonoyl-4-aminoantipyrin at 600 mg/kg, po administered daily measured after 120 hrs; format: organism-based; parameters: dose 600 mg/kg, route oral; conditions: in vivo; in short: as §5
Brain [22] = experiment: Prodrug activation in FAAH wild type C57BL/6 mouse brain assessed as formation of arachidonoyl-4-methylaminoantipyrin at 600 mg/kg, po administered daily measured after 48 hrs; format: organism-based; parameters: dose 600 mg/kg, route oral; conditions: in vivo; in short: as §5
Brain [23] = experiment: Prodrug activation in FAAH wild type C57BL/6 mouse brain assessed as formation of arachidonoyl-4-aminoantipyrin at 600 mg/kg, po administered daily measured after 48 hrs; format: organism-based; parameters: dose 600 mg/kg, route oral; conditions: in vivo; in short: as §5
Brain [24] = experiment: Prodrug activation in FAAH wild type C57BL/6 mouse brain assessed as formation of arachidonoyl-4-methylaminoantipyrin at 600 mg/kg, po administered daily measured after 120 hrs; format: organism-based; parameters: dose 600 mg/kg, route oral; conditions: in vivo; in short: as §5
Brain [25] = experiment: Prodrug activation in FAAH wild type C57BL/6 mouse brain assessed as formation of arachidonoyl-4-aminoantipyrin at 600 mg/kg, po administered daily measured after 120 hrs; format: organism-based; parameters: dose 600 mg/kg, route oral; conditions: in vivo; in short: as §5
[26] = molecular target: T2, Prostaglandin G/H synthase 1 (Mus musculus, UniProt P22437); experiment: Inhibition of COX-1 in C57BL/6 mouse brain homogenate; format: tissue-based
T2 sequence (P22437 whole entry): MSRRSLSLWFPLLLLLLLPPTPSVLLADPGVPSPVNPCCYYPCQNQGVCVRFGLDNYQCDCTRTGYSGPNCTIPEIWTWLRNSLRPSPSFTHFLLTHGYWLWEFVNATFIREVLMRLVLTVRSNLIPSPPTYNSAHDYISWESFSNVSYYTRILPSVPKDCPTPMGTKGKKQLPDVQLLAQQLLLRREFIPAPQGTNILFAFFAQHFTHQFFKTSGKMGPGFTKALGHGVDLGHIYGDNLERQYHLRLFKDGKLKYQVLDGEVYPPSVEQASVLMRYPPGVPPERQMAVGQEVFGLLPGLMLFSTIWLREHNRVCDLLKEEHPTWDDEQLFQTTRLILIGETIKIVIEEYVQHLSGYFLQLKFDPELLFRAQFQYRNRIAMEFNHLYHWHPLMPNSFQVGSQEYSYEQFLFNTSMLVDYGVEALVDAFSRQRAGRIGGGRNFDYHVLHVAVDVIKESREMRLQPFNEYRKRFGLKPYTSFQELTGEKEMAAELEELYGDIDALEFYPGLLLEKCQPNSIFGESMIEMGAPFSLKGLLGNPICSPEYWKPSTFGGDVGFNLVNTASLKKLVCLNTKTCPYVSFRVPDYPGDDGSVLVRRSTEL
In short: (§6)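 Brain homogenate from C57BL/6 mice was prepared on ice in 50 mM Tris pH 7.4 with 1 mM phenol and protease inhibitors. 20 µg of homogenate was incubated with inhibitor or vehicle. The reaction was started with 150 µM arachidonic acid at 37°C and stopped after 5 min with formic acid to pH 2.5. Prostanoids were extracted with ethyl acetate/hexane 7:1. PGE2 and 6-keto-PGF1α were measured by GC-MS/MS, and IC50 was determined.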

[27] = molecular target: T3, Prostaglandin G/H synthase 2 (Mus musculus, UniProt Q05769); experiment: Inhibition of COX-2 in C57BL/6 mouse brain homogenate; format: tissue-based; in short: as §6
T3 sequence (Q05769 whole entry): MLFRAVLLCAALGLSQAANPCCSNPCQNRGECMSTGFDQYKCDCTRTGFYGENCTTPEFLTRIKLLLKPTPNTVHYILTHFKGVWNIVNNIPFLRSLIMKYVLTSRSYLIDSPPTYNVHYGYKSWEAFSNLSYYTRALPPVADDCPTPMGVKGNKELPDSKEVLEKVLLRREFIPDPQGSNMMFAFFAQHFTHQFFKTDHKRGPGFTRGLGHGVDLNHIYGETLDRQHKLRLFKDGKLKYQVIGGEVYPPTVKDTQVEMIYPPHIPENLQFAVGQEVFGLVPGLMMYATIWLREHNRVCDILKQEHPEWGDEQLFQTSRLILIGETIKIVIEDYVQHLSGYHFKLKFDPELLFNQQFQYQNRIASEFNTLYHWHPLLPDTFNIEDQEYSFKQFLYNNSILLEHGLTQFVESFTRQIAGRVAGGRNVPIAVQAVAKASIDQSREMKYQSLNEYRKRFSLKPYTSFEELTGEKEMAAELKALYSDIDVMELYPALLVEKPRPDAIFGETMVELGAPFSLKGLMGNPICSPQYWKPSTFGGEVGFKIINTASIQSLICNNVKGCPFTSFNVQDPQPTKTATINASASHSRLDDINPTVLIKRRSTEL

Structure (SMILES): CCCCC/C=C\C/C=C\C/C=C\C/C=C\CCCC(=O)N(C)c1c(C)n(C)n(-c2ccccc2)c1=O
IC50 [1]: 13.2 µM
inhibition (Mus musculus [2]): Dose-dependent effect
IC50 [3]: 5.2 µM
inhibition (Mus musculus [4]): Dose-dependent effect
inhibition (Mus musculus [5]): Active
inhibition (Mus musculus [6]): 30%
IC50 (Mus musculus [7]): 0.355 µM
IC50 (Mus musculus [8]): 0.107 µM
Ki (Cannabinoid receptor 1): 7.8 µM
Ki (Cannabinoid receptor 2): 3 µM
Ratio IC50 (Mus musculus [9]): > 200
IC50 [10]: 0.058 µM

Structure (SMILES): CCCCC/C=C\C/C=C\C/C=C\C/C=C\CCCC(=O)Nc1c(C)n(C)n(-c2ccccc2)c1=O
inhibition (Mus musculus [11]): inactive
Ki (Cannabinoid receptor 1): 2.9 µM
Ki (Cannabinoid receptor 2): 5.4 µM
inhibition [12]: inactive

Structure (SMILES): CCCCC/C=C\C/C=C\C/C=C\C/C=C\CCCC(=O)Nc1ccc(O)cc1
EC50 [13]: 0.026 µM

Drug metabolism [14]: Active
Drug metabolism [15]: Active
Drug metabolism (Spleen [16]): Active
Drug metabolism (Spleen [17]): Active
Drug metabolism [18]: Active
Drug metabolism [19]: Active
Drug metabolism (Spleen [20]): Active
Drug metabolism (Spleen [21]): Active
Drug metabolism (Brain [22]): Active
Drug metabolism (Brain [23]): Active
Drug metabolism (Brain [24]): Active
Drug metabolism (Brain [25]): Active
Structure (SMILES): Cc1c(N(C)CS(=O)(=O)[O-])c(=O)n(-c2ccccc2)n1C.[Na+] [DIPYRONE SODIUM]

IC50 [26]: 1000 µM
IC50 [27]: 1000 µM
Structure (SMILES): Cc1c(N)c(=O)n(-c2ccccc2)n1C [AMPYRONE]
